# CHO parental Ca: counter-screen for OX1R antagonists: effect in parental CHO cells. parental CHO-K1, ATP-induced calcium, Fluo-8 fluorescence. inhibition, % at 5.6 µM. 330,000 compounds, 0.63% hits. AID 463079;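 active means inhibition above that plate's mean sample inhibition plus 3 SD, cut at about 26% in these data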;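 further: 0% = ATP-challenged DMSO wells and 100% = DMSO wells without ATP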
#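 Assay system: parental CHO cells; Read-out basis: percent inhibition of ATP-evoked calcium rise, normalized to controls; Benchmarks: ATP and no-ATP DMSO wells; Compound dosing: single nominal dose of 5.6 µM per compound; Signal: Fluo-8 calcium dye fluorescence; Also added: ATP as calcium-mobilizing challenge; Repeats: singlicate.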
# OX1R antag-1: human HCRTR1 antagonism. CHO/OX1R cells, Fluo-8 calcium fluorescence, orexin A. inhibition, % at 5 µM. AID 434989. O43613. 330,000 compounds, 0.43% hits;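 active means inhibition above its plate's threshold, mean inhibition of all tested compounds on the plate plus 3 SD, cut at about 37% in these data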;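 further: 0% = orexin A challenge wells and 100% = SB-334867-A antagonist wells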
# Target sequence (O43613 whole entry, looked up): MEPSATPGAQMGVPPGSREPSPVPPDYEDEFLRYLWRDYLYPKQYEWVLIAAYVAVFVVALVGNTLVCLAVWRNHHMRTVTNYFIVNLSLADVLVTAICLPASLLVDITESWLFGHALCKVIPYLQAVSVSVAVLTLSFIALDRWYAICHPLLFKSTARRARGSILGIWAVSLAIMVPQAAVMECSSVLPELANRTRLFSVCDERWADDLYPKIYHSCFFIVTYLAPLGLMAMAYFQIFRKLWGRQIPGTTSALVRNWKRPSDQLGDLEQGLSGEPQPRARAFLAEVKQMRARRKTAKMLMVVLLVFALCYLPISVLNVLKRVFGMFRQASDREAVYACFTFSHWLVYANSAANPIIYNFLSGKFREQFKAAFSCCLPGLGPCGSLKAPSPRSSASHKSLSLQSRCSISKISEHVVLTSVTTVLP
# CHO-K1 Ca PAM: nonselective activator or artifact in parental CHO-K1 calcium assay. ATP EC20, Fluo-8 calcium fluorescence; 0% at ATP EC20, 100% at ATP max. activation, % at 3 µM. 360,000 compounds, 0.02% hits;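 active means activation above the run cutoff, the mean activation of all test compounds plus 3 SD, cut at about 40% in these data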;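 further: peak over basal fluorescence ratio in a 140 s read after ATP addition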
# CHO-K1 Ca antag: counter-screen for M1 antagonists: effect in parental CHO-K1 cells; ATP-induced calcium, Fluo-8 fluorescence; inhibition, % at 3 µM; 360,000 compounds, 0.6% hits; AID 602250;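 active means inhibition above a per-plate cutoff, the plate's mean sample inhibition plus 3 SD, cut at about 24% in these data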;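 further: 0% = DMSO plus EC80 ATP and 100% = DMSO alone without ATP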
# M1 ag parental: nonselective activator or artifact in parental CHO-K1 cells. Fluo-8 calcium fluorescence; scaled to maximal ATP response, vehicle zero. activation, % at 3 µM. AID 602248. 360,000 compounds, 0.48% hits; in the data active means activation above about 15%;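 further: untransfected CHO-K1 host cells lacking M1 receptor as counterscreen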
# OX1R antag-2: OX1R (human) antagonism; O43613; OX1R-expressing cells, FRET antagonist read-out; inhibition, % at 6.6 µM; 330,000 compounds, 1.8% hits; AID 485270; in the data active means inhibition mostly above about 38%, no sharp cut-off; inactive means mostly below about 40%;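 further: 0% = agonist challenge alone and 100% = reference antagonist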
# Active calls of the source: *; x = no result given. Sampled rows, rich in hits. Any-hit rate of the full collection: about 2.9%.
SMILES,CHO parental Ca,OX1R antag-1,CHO-K1 Ca PAM,CHO-K1 Ca antag,M1 ag parental,OX1R antag-2
COC(=O)C1CCN(C(=O)/C(C)=C\c2ccccc2)CC1,-10,-9,-6,3,1,5
CCCCN(C(=O)CCC(=O)Nc1cc(C)on1)C(C(=O)NC1CCCC1)c1ccccc1OCC (centres undefined),-21,5,-5,-16,-1,76*
CCOC(=O)Cc1nnc(NC(=O)CSc2ncc(-c3ccccc3)nn2)s1,-8,-14,9,2,1,7
O=C(Cc1ccc([N+](=O)[O-])cc1)Nc1nccs1,1,-13,14,-8,2,12
N#Cc1c(NC(=O)c2ccco2)sc2c1CCC2,10,-4,-10,3,0,18
COC(=O)C1CCCCN1C(=O)c1cc(COc2cccc3cnccc23)on1 (centres undefined),54*,27,-22,28*,15*,37
CCC(CC)c1nnc(NC(=O)COc2ccc3c(c2)OCO3)s1,-14,-14,18,-7,20*,7
Nc1nc(Nc2ccccc2F)nc(N2CCOCC2)c1[N+](=O)[O-],-14,-8,9,5,18*,8
Cn1ncc(Cl)c1C(=O)Nc1sc2c(c1C(N)=O)CCC2,-24,13,8,-9,0,76*
CCOC(=O)c1c(C)[nH]c(C)c1C(=O)COc1ncnc2cc([N+](=O)[O-])ccc12,-20,-40,-21,1,2,75*
Cc1ccc(S(=O)(=O)N2CCOCC2)cc1NC(=O)COC(=O)/C=C/c1ccco1,-17,-22,10,-9,0,21
CC(NC(=O)CCNC(=O)N1CCn2c1nc1ccccc12)c1ccccc1 (centres undefined),-18,-10,16,-24,1,7
CN1CCN(c2cc(N3CCN(C(=O)c4ccco4)CC3)c3c4c(onc24)-c2ccccc2C3=O)CC1,-11,-33,21,-12,1,38
Cc1ccc2c(c1)c(C)c(C)n2CC(O)Cn1nnc2ccccc21 (centres undefined),-22,-22,11,-4,1,63*
O=C(OCC(=O)N1CCC(Cc2ccccc2)CC1)c1ccc(CO)cc1,2,-1,-3,-8,3,9
CCCC1=NN2C(=N)/C(=C\c3cc(C)n(Cc4ccccc4)c3C)C(=O)N=C2S1,86*,104*,-17,-5,27*,11
CCN1C(=O)[C@H]2[C@@H](c3ccc(-c4ccc(Cl)c(Cl)c4)c(OC)c3)N[C@@](Cc3ccccc3)(C(=O)OC)[C@H]2C1=O,-16,-27,9,-2,1,12
CCCCOc1ccc(N(CC(=O)NC2CCCCC2)C(=O)CCC(=O)Nc2ccccn2)cc1,-3,9,5,-9,0,10
Cc1ccc(S(=O)(=O)N(C)CC(=O)N2CC(C)OC(C)C2)cc1 (centres undefined),-5,-1,9,-3,0,22
CCOC(=O)/C(=C\c1ccc([N+](=O)[O-])o1)NC(=O)c1ccccc1,-17,-27,9,-11,0,43*
Cc1nnc(NC(=O)C2CCN(S(=O)(=O)c3cc([N+](=O)[O-])ccc3Cl)CC2)o1,-8,-6,4,-12,0,28*
O=c1c2sc(-c3ccccc3)cc2nc2n1CCC2,-10,-16,4,-5,1,52*
O=S(=O)(NC1CCCC1)c1ccc(S(=O)(=O)N2CCc3ccccc32)cc1,39*,-3,4,7,16*,32
Cc1ccc(N=C2C(=O)Nc3ccc(C)c(Br)c32)cc1,-1,-20,5,-9,1,15
COc1ccc(C(=O)NCC(c2ccco2)N(C)C)cc1S(=O)(=O)NCc1ccc(Cl)cc1 (centres undefined),-8,-14,-8,-7,0,6
SMILES,CHO parental Ca,OX1R antag-1,CHO-K1 Ca PAM,CHO-K1 Ca antag,M1 ag parental,OX1R antag-2
COc1ccccc1CCNC(=O)C(=O)NCCC1CCCCN1S(=O)(=O)c1ccccc1 (centres undefined),-31,-2,11,1,1,60*
Oc1ccc(C[C@H]2CNC(=S)N2C[C@H]2CCCN2C[C@H](Cc2ccccc2)N2C[C@H](Cc3ccccc3)N(CC3CCCCC3)C2=S)cc1,x,x,-1,-14,0,x
c1ccc2nc3c(nc2c1)CCc1nonc1-3,-2,7,10,-5,1,44*
CC(NC(=O)c1ccc(C(=O)c2ccccc2)cc1)c1ccc(S(N)(=O)=O)cc1 (centres undefined),x,x,-16,-1,0,x
O=C(NCC1OCCCN1S(=O)(=O)c1cc(F)ccc1F)C(=O)NC1CCCCCC1 (centres undefined),-15,-14,2,32*,2,51
O=C(Nc1cccc(Cl)c1)OCCOC(=O)Nc1cccc(Cl)c1,x,x,-2,-17,1,x
CC(=O)N1c2ccc(S(=O)(=O)N3CCC(C(=O)Nc4cccc(C(F)(F)F)c4)CC3)cc2CC1C (centres undefined),55*,23,-10,32*,9,11
O=C(Nc1ccccc1)Nc1ccc(F)c([N+](=O)[O-])c1,19,-3,-2,22,15*,42
OC[C@@H]1CN(Cc2cccc3ccccc23)C[C@H](n2cnc3c(NCc4ccco4)ncnc32)O1,x,x,7,4,8,x
O=C(COC(=O)COc1ccccc1)Nc1cccc([N+](=O)[O-])c1,-2,-9,-10,11,1,25
O=C1c2ccc3c4c(ccc(c24)C(=O)N1NC(=O)C(F)(F)F)CC3,-6,0,10,-21,0,22
CN(C)S(=O)(=O)N1CCN(CC(O)COc2ccc3cc(Br)ccc3c2)CC1 (centres undefined),40*,11,4,7,7,8
c1ccc(-c2cnc(-c3ccccc3)nn2)cc1,-6,10,1,-5,0,26
COCCCn1c(=NC(=O)c2ccncc2)c(C#N)cc2c(=O)n3cccc(C)c3nc21,-7,-15,-6,22,0,41*
CCCn1c(=N)c(C#N)cc2c(=O)n3ccccc3nc21,-2,9,22,-11,1,47*
O=C1C(O)=C(O)C(=O)c2ccccc21,7,0,4,-12,0,13
CC1(c2ccc(OC(F)F)cc2)NC(=O)N(CC(=O)Nc2ccc(F)cc2)C1=O (centres undefined),15,23,24,3,25*,10
O=C(c1cccc(S(=O)(=O)N2CCOCC2)c1)N(CCc1ccccc1)Cc1ccccc1,-23,-23,18,-24,5,-3
Cc1cc(C)n2nc(S(=O)(=O)N(C)Cc3ccccc3)nc2n1,-7,-5,5,0,0,7
Cc1ccc(C)c(S(=O)(=O)N2CCCCC2CCNC(=O)C(=O)NCCc2ccco2)c1 (centres undefined),-29,-2,-4,-7,1,55*
Cc1cc(S(=O)(=O)N2CCCOC2CNC(=O)C(=O)NCCc2ccco2)ccc1F (centres undefined),-18,11,12,-7,3,61*
Cc1ccccc1OCC(=O)Nc1c2c(nn1C(C)(C)C)CS(=O)(=O)C2,-1,-9,24,-12,1,18
COc1ncnc2c1NC1=C(S2)C(=NCCC(=O)O)CC(C)(C)C1,-7,5,16,-7,1,71*
O=C(NCCc1ccccc1)c1nc(-c2cccs2)no1,-2,-19,4,26*,0,15

# Bioassay records deposited in PubChem by The Scripps Research Institute Molecular Screening Center.
